# MPTP inh = inhibitors of mitochondrial permeability transition pore | isolated mouse mitochondria, Ca2+ swelling absorbance, 30 min | inhibition, % at 10 µM | actives 1.4% (n = 360,000) | AID 602449;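 active = inhibition of 50% or more, scaled per plate between neutral and stimulator controls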;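 also: 0% = DMSO wells given calcium and 100% = 1 mM EGTA wells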
# MC4R barr agon = human MC4R agonism via beta-arrestin; P32245; AID 540308; actives 0.98% (n = 360,000); activation, % at 8.9 µM; U2OS MC4R beta-arrestin complementation, luminescence; percent of melanotan II response, DMSO zero;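 active = activation above a per-plate cutoff, the mean activation of sample wells on that plate plus 3 SD, cut at about 8% in these data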
# SMARCA2 act = SMARCA2 function activation, primary screen; MG213 cells, MMTV-luciferase reporter, dexamethasone, overnight; activation, % at 9.1 µM; actives 1% (n = 370,000); AID 652017; in the data active = activation above about 7.8%;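 also: 0% = vehicle wells and 100% = reference activator wells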
# ATG4B inhibitor = inhibitors of human ATG4B cysteine protease | Q9Y4P1 | ATG4B cleavage of LC3-PLA2, NBD-HPC fluorescence, 1 h | inhibition, % at 8.33 µM | actives 0.51% (n = 340,000) | AID 504462; in the data active = inhibition above about 40%
# Target sequence (Q9Y4P1 whole entry, looked up): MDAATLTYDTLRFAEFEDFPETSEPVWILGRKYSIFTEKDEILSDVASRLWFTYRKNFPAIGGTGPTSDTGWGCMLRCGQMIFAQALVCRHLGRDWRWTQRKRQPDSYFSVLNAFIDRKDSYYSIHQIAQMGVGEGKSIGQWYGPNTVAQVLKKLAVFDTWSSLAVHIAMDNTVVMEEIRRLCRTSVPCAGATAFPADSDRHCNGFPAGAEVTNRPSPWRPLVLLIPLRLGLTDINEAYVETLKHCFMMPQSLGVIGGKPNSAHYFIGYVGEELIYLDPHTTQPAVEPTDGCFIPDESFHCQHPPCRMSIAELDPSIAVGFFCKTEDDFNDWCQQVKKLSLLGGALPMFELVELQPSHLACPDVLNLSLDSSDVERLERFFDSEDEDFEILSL
# MC4R antag cAMP = antagonists of human melanocortin 4 receptor (MC4R); MC4R-expressing cells, MTII-stimulated cAMP, LANCE TR-FRET; actives 0.48% (n = 360,000); inhibition, % at 6.5 µM;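 active = inhibition above its plate's cutoff, the mean of tested wells on that plate plus 3 SD, cut at about 29% in these data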;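 also: 0% = Melanotan II alone and 100% = Melanotan II plus saturating MCL0020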
#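 System – human MC4R-expressing U2OS cells · Also added – Melanotan II · Dosing – one concentration, 6.5 µM nominal · Timing – 30-min compound, 1-h challenge, 1-h detection, room temperature · Measured by – Eu-cAMP/anti-cAMP TR-FRET, emission 671 nm · Replicates – singlicate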
# * = called active by the depositor; · = not tested or not shown. A selection: hits, their analogues and other compounds. The true share with any hit is near 4.1%.
SMILES,MPTP inh,MC4R barr agon,SMARCA2 act,ATG4B inhibitor,MC4R antag cAMP
Cc1ccc(C)c(OCCC(=O)OCC(=O)Nc2ccc(Cl)cn2)c1,0,9.5*,0,2,4
CN(Cc1c(F)cccc1Cl)C(=O)c1cccc(S(=O)(=O)N2CCN(Cc3ccccc3)CC2)c1,1,0,-1,-2,5
CCCNC(=O)Cn1c(-c2ccc(F)cc2)cc(C(=O)OCC)c1C,1,8.3*,-1,0,0
Cc1nn(Cc2ccc(Cl)cc2)c(=O)n1N(C)c1ncc(C(F)(F)F)cc1Cl,-1,9.2*,-4,6,3
N#Cc1cccc(Cn2ccc3ccc(-c4ccc5ccn(Cc6ccccc6)c5c4)cc32)c1,·,·,-3,·,·
O=C(N/N=C/c1ccc[nH]1)c1ccc([N+](=O)[O-])cc1,1,-2,7.9*,-4,1
COc1cccc(-n2c(C)nnc2SCC(=O)Nc2ccccc2N2CCOCC2)c1,2,-2,7.9*,0,1
COc1cc(NC(=O)c2onc(C)c2Cl)c(OC)cc1Cl,0,0,7.9*,6,11
COc1ccc(NC(=O)C2=Cc3cccc(OC)c3OC2)cc1,0,-2,7.8*,-14,-5
CCn1c(COc2ccc(Cl)cc2)nnc1SCc1ccc(C#N)cc1,-2,-1,-1,-14,0
Cc1cc(C)n(-c2ccc(C(=O)OCC(=O)NC(c3ccccc3)c3ccccc3)cc2)n1,0,9.3*,-2,6,20
COc1ccccc1N=Nc1[nH]c2ccc(C)cc2c1O,1,1,7.9*,8,14
O=C(NCCc1ccccc1)c1cc2ncc(Br)cn2n1,4,-1,8.1*,5,5
COc1cc(/C=N\NC(=O)c2ccc(-c3ccccc3)cc2)ccc1OCC(N)=O,0,26*,0,0,3
Cc1nn(C(=O)c2cccnc2)c(C)c1Sc1ccccc1,2,0,-4,-6,4
CC(C)CN1C(=O)[C@@]2(CC(=O)N(C)C2c2ccccc2)c2cc(-n3cc(CCCC#N)nn3)ccc21 (stereo not given in full),·,·,-3,·,·
O=S(=O)(CC1NCc2ccccc21)NCc1ccc(F)cc1 (stereo not given),·,·,-2,·,·
CC1(C(=O)NC2CCc3ccccc32)CCN1CCc1ccccc1 (stereo not given),0,8.6*,-3,·,3
CCN(CC)c1ccc2cc(S(=O)(=O)c3ccc(Cl)cc3)c(=O)oc2c1,1,0,-1,-9,8
O=C(O)c1ccccc1/C=N/NC(=O)C1CCCC1,-1,1,7.9*,5,3
Cc1cc(C)c(C#N)c(SCC(=O)Nc2ccccc2C)n1,-1,-2,1,-5,7
CCc1ccc(C(=O)/C=C2\Sc3ccccc3NC2=O)cc1,1,-3,-3,56*,1
CC(C)NS(=O)(=O)c1ccc(NC(=O)C(C)OC(=O)CCC2CCCC2)cc1 (stereo not given),1,8.4*,4,-5,9
COc1ccc(-c2nnc(SCc3nc4ccccc4c(=O)[nH]3)o2)cc1,4,8.2*,2,-6,-15
CCCCOCCCNC(=O)C[C@@H]1C(=O)N(Cc2ccc(OC)cc2)/C2=C/CCCCC[C@@]21C(=O)OCC,·,·,-3,·,·
SMILES,MPTP inh,MC4R barr agon,SMARCA2 act,ATG4B inhibitor,MC4R antag cAMP
COc1ccc(/C=C/C(=O)NC(=S)Nc2ccccc2)cc1OC,0,9.1*,-2,3,16
CN(C(=O)CNC(=O)c1ccccc1OCC(=O)Nc1ccc(I)cc1)c1ccccc1,·,·,-2,·,·
C=CCNC(=S)N/N=C/c1ccccc1OCCOc1ccccc1,0,8.9*,-1,0,0
N#C/C(C(=O)N1CCCCC1)=C1\Nc2ccccc2S1,1,-1,6,0,9
CC(=O)N=c1c(C#N)cc2c(=O)n3ccccc3nc2n1Cc1ccccc1,0,-1,8.3*,-1,25
O=C(c1ccccc1)c1c2c(cc3sc4ccccc4[n+]13)-c1cccc3cccc-2c13,45,26*,-6,30,-25
O=C1C2C3CCC(C3)C2C(=O)N1CNc1ccccc1 (stereo not given),0,-2,1,-10,10
S=C(Nc1ccccn1)c1ccccn1,-4,-1,7.8*,·,1
CCOc1ccc(N2C(=O)CN(C)C2=S)cc1,0,-2,-4,-6,8
CCOC(=O)[C@]12CCCC=C1N(Cc1ccc(OC)cc1)C(=O)[C@@H]2CC(=O)N1CCN(C(=O)c2ccco2)CC1,·,·,-4,·,·
CCCC(=O)Nc1ccc(N2CCN(S(C)(=O)=O)CC2)cc1,17,0,8.4*,0,5
Cc1cc(/C=C2\C(=N)N3N=C(c4ccco4)SC3=NC2=O)c(C)n1Cc1ccccc1,46,0,-2,27,19
CN(C)C(=O)CCc1ccc2c3c([nH]c2c1)[C@]1(C)[C@@H](C(=O)N2CCOCC2)C[C@H](CC(=O)NCc2ccco2)C(=O)N1CC3,0,0,-3,-2,8
Cc1ccc(/C=N/NC(=O)NC2CCCCC2)o1,-2,-2,-2,-6,1
COc1cc(C(=O)NN=Cc2ccc(N(C)C)cc2)cc(OC)c1OC,1,-2,-2,·,-27
Cc1ccc(S(=O)(=O)N/N=C/c2ccc(OC3CSC3)cc2)cc1,1,9.5*,-1,-15,-3
COC(=O)CCc1sc(Nc2ccccc2)nc1-c1ccc(OC)cc1,-1,0,9.7*,3,13
COc1ccc2c(c1)nc(-c1cccc(Br)c1)c(=O)n2C(c1ccccn1)c1nc2ccccc2[nH]1 (stereo not given),3,·,7.9*,·,·
Cc1nc(SCC(=O)NCCc2ccccc2)n[nH]1,-4,-1,1,1,11
O=C(Nc1ccc2nc3n(c(=O)c2c1)CCCC3)c1ccccc1F,0,-1,2,-5,5
O=C(C1=NN(c2ccccc2)C2C(=O)N(c3ccccc3Cl)C(=O)C12)c1ccccc1 (stereo not given),0,9.1*,-1,4,14
O=C(NC(=S)N1CCN(c2nc(-c3ccccc3)cs2)CC1)c1cncc(Br)c1,0,-5,9.8*,1,2
COc1ccc(C=NNc2nc3ccccc3s2)cc1,2,9.1*,-1,-11,-8
Cc1ccc(N=c2c([N+](=O)[O-])nn(-c3ccccc3)n2O)c(C)c1,2,-1,0,-5,2
CC(C)[C@H](NC(=O)c1c(F)cccc1F)C(=O)Nc1cccc(Br)c1,1,8.6*,-2,-9,-1
